ChEMBL document CHEMBL1125485, “Inhibitors of blood platelet cAMP phosphodiesterase. 2. Structure-activity relationships associated with 1,3-dihydro-2H-imidazo[4,5-b]quinolin-2-ones substituted with functionalized side chains” (J Med Chem, 1992)

Assays:
[1] = biological target: Phosphodiesterase 3 (Homo sapiens, UniProt Q14432+Q13370); assay: Inhibition of human platelet PDE by inhibiting cyclic Adenosine monophosphate (cAMP) hydrolysis
[2] = species: Oryctolagus cuniculus; assay: Inhibition of platelet aggregation using collagen as activating agent in rabbit platelet rich plasma (PRP); format: functional
Outline: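 Rabbit platelet-rich plasma, aggregation triggered by ADP or collagen after 3 min preincubation of PRP with drug. Single or duplicate determinations, reference agent included.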

[3] = species: Rattus norvegicus; assay: Oral efficacy in rats using the ex vivo aggregatory protocol; format: functional
Outline: (§1)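 Rats given compound orally, then ADP-induced platelet aggregation measured ex vivo.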

[4] = test system: Rattus norvegicus; assay: Percent inhibition of oral efficacy in rats using the ex vivo aggregatory protocol at 10 mg/kg; format: functional; outline: as §1
[5] = biological target: cGMP-dependent 3',5'-cyclic phosphodiesterase (Homo sapiens, UniProt O00408); assay: Inhibition of human platelet PDE by inhibiting cyclic Guanosine monophosphate (cGMP) hydrolysis
cGMP-dependent 3',5'-cyclic phosphodiesterase, sequence (O00408 whole entry): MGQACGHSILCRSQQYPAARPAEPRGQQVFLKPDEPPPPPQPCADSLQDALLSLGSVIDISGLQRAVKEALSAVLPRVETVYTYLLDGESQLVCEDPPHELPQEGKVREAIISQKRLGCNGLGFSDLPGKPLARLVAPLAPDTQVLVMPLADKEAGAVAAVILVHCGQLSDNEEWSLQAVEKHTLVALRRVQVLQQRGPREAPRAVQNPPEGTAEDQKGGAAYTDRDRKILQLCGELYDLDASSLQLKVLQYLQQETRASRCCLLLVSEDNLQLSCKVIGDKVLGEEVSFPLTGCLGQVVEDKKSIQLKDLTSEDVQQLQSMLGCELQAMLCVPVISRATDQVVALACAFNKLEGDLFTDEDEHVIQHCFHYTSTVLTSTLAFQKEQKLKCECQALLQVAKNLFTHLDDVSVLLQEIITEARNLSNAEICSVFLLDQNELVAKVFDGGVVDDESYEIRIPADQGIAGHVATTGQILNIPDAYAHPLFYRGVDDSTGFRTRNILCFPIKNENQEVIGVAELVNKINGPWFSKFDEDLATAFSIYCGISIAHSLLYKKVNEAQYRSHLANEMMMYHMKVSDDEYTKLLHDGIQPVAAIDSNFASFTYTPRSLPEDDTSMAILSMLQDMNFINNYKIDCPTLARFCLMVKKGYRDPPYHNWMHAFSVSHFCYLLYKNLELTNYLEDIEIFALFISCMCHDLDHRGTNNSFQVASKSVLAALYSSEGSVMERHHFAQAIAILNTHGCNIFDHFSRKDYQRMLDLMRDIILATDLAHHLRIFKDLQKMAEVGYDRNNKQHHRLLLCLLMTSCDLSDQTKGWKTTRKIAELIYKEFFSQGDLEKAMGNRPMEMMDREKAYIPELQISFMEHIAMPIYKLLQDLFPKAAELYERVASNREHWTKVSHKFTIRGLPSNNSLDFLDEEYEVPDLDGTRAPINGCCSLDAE

Row | Structure (SMILES) | IC50 [1] [µM] | EC50 [2] [µM] | ED50 [3] [mg/kg] | inhibition in vivo at 10 mg/kg [4] [%] | IC50 [5] [µM]
1 | O=C(CCCCc1ccc2[nH]c3nc(O)nc-3cc2c1)NC1CCCCC1 | 0.3 | 0.19 |  |  | 
2 | OCCCCCc1ccc2[nH]c3nc(O)nc-3cc2c1 | 0.1 | 0.22 | > 10 | 26 | 
3 | Cn1c(O)nc2cc3cc(OCCCC(=O)O)ccc3nc21 | 1 | 0.1 | < 10 | 59 | 
4 | O=C(CCCCc1ccc2[nH]c3nc(O)nc-3cc2c1)NC12C[C@H]3C[C@@H](C1)C[C@@H](C2)C3 | 0.006 | 0.3 |  |  | 
5 | O=C(CCCOc1ccc2nc3[nH]c(=O)[nH]c3cc2c1)N1CCOCC1 |  | 0.02 |  |  | 40
6 | CCOC(=O)CCCOc1ccc2[nH]c3nc(O)nc-3cc2c1 | 0.02 | 0.02 |  |  | 
7 | Cn1c(O)nc2nc3ccc(OCCCS(=O)(=O)c4ccccc4)cc3cc21 | 0.3 | 15.1 |  |  | 
8 | NC(=O)CCCOc1ccc2[nH]c3nc(O)nc-3cc2c1 | 0.008 | 2.52 |  |  | > 100
9 | CN(C(=O)CCCOc1ccc2[nH]c3nc(O)nc-3cc2c1)C1CCCCCC1 |  | 0.005 |  |  | 
10 | CCOC(=O)C1CCN(C(=O)CCCOc2ccc3[nH]c4nc(O)nc-4cc3c2)CC1 | 0.005 | 0.09 | 9.6 |  | 100
11 | CC(O)CCCOc1ccc2[nH]c3nc(O)nc-3cc2c1 (centres undefined) | 0.1 | 0.07 |  |  | 
12 | CN(C(=O)CCCCOc1ccc2nc3nc(O)n(C)c3cc2c1)C1CCCCC1 | 0.5 |  | 10 |  | 60
13 | O=C(CCCOc1ccc2[nH]c3nc(O)nc-3cc2c1)NC1CCCCCC1 | 0.01 | 0.008 | 5.4 |  | 
14 | CN(C(=O)CCCOc1ccc2c(c1)CN1CC(=O)NC1=N2)C1CCCCC1 [LIXAZINONE] | 0.003 | 0.08 |  |  | 
15 | Cn1c(O)nc2nc3ccc(OCCCC(=O)O)cc3cc21 | 0.6 | > 106 | > 10 |  | 10
16 | CCOCCOc1ccc2[nH]c3nc(O)nc-3cc2c1 | 0.05 | 1.29 |  |  | 
17 | CN(C(=O)CCCCOc1ccc2nc3nc(O)n(C)c3cc2c1)C1CCCCCC1 | 0.6 |  | > 10 | 43 | 10

Row | Structure (SMILES) | IC50 [1] [µM] | EC50 [2] [µM] | ED50 [3] [mg/kg] | inhibition in vivo at 10 mg/kg [4] [%] | IC50 [5] [µM]
18 | COC(=O)CCCCOc1ccc2nc3nc(O)n(C)c3cc2c1 | 5 |  |  |  | 100
19 | OCCCOc1ccc2[nH]c3nc(O)nc-3cc2c1 | 0.009 | 0.15 |  |  | 50
20 | CC(=O)OCCOc1ccc2[nH]c3nc(O)nc-3cc2c1 | 0.03 | 0.07 |  |  | 
21 | Cn1c(O)nc2nc3ccc(OCCCC(=O)N4CCCCC4)cc3cc21 |  | 2.44 |  |  | 60
22 | CC(=O)OCCCOc1ccc2[nH]c3nc(O)nc-3cc2c1 | 0.1 | 0.03 |  |  | 
23 | COC(=O)CCCOc1ccc2nc3c(cc2c1)nc(O)n3C | 2 | 0.17 |  |  | 
24 | Cn1c(=O)n(C)c2nc3ccc(OCCCC(=O)O)cc3cc21 | 4 | 1.25 |  |  | 
25 | O=C(O)CCCCOc1ccc2nc3[nH]c(=O)[nH]c3cc2c1 |  | > 106 |  |  | 30
26 | Oc1nc2cc3cc(OCCCCc4nnnn4C4CCCCC4)ccc3[nH]c-2n1 | 0.004 | 0.045 |  | 44 | > 100
27 | CN(C(=O)CCCCOc1ccc2[nH]c3nc(O)nc-3cc2c1)C1CCCCC1 | 0.002 | 0.0002 |  |  | 5
28 | COC(=O)CCCOc1ccc2nc3c(cc2c1)n(C)c(=O)n3C | 40 | 54.7 |  |  | 
29 | N#CCCCCOc1ccc2[nH]c3nc(O)nc-3cc2c1 | 0.1 | 0.13 |  |  | 
30 | O=C(O)CN(C(=O)CCCOc1ccc2[nH]c3nc(O)nc-3cc2c1)C1CCCCC1 | 0.0003 | 0.46 |  |  | 
31 | CN(C(=O)CCCCOc1ccc2nc3[nH]c(=O)[nH]c3cc2c1)C1CCCCCC1 | 0.0004 | 0.002 |  |  | 5
32 | CN(C(=O)CCCCc1ccc2[nH]c3nc(O)nc-3cc2c1)C1CCCCC1 | 0.04 | 0.026 |  |  | 
33 | CN(C(=O)CCCOc1ccc2nc3nc(O)n(C)c3cc2c1)C1CCCCCC1 | 0.1 | 0.01 | 10 |  | 7
34 | CN(C(=O)CCCOc1ccc2nc3c(cc2c1)nc(O)n3C)C1CCCCC1 | 0.1 | 0.13 | < 10 | 68 | 
